Measured values reported in ChEMBL document CHEMBL2321659, “Design, synthesis, and biological evaluation of indenoisoquinoline rexinoids with chemopreventive potential” (J Med Chem, 2013).
Calls of active or inactive are those of the source. No cut-off for these calls is given here.

Experiments:
[1] = Cytotoxicity against African green monkey COS1 cells assessed as cell survival; format: cell-based; set-up: concentration or dose not given beside the values; conditions: chlorocebus aethiops, COS-1 cells; read-out: Activity
[2] = target: T1, Retinoic acid receptor RXR-alpha (Homo sapiens) (UniProt P19793); experiment: Activation of human RXRalpha activity expressed in COS1 cells assessed as induction ratio at 50 uM after 12 hrs by RXRE-luciferase reporter gene assay relative to untreated control; format: cell-based; conditions: COS-1
T1 sequence (whole entry): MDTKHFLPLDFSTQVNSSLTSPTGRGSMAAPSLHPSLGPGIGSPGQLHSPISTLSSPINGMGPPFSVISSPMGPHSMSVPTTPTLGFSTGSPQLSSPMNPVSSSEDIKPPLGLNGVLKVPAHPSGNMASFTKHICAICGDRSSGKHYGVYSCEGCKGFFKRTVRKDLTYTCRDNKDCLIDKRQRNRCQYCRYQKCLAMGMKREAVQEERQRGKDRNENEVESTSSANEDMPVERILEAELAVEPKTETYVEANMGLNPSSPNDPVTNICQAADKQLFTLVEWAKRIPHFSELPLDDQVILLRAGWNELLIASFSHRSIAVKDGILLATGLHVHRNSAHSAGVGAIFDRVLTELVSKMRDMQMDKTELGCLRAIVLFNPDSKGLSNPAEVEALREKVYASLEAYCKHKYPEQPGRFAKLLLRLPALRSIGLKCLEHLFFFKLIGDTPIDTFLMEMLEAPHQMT
Method in brief: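 COS-1 cells transiently co-transfected per well with 100 ng RXRE-firefly luciferase reporter, 50 ng human RXRα expression vector and 3 ng Renilla luciferase vector using Lipofectamine 2000 for 24 h, then exposed to compound for a further 12 h. Dual-luciferase read-out. Induction ratio taken at 50 µM test concentration.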

[3] = target: T1, Retinoic acid receptor RXR-alpha (Homo sapiens); experiment: Binding affinity to RXRalpha (unknown origin) at 10 uM after 2 hrs by ultrafiltration LC-MS/MS analysis relative to control
Method in brief: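 Purified RXRα (10 µM stock in 50 mM Tris-HCl pH 7.5, 50 mM KCl, 1 mM EDTA) incubated with ligand (final 10 µM, DMSO) for 2 h at room temperature. Then 10 kDa ultrafiltration at 4 °C, three ammonium acetate pH 7.5 washes, release with 90% methanol, UHPLC-MS/MS (SRM). Binding ratio is peak area versus denatured-RXRα (60–70 °C, 15 min) control.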

[4] = target: T2, Vitamin D3 receptor (Homo sapiens) (UniProt P11473); experiment: Binding affinity to VDR (unknown origin) after 30 mins by ultrafiltration LC-MS/MS analysis relative to 6-(6-aminohexyl)-5H-indeno[1,2-c]isoquinoline-5,11(6H)-dione; set-up: Activity: concentration or dose not given beside the values
T2 sequence (whole entry): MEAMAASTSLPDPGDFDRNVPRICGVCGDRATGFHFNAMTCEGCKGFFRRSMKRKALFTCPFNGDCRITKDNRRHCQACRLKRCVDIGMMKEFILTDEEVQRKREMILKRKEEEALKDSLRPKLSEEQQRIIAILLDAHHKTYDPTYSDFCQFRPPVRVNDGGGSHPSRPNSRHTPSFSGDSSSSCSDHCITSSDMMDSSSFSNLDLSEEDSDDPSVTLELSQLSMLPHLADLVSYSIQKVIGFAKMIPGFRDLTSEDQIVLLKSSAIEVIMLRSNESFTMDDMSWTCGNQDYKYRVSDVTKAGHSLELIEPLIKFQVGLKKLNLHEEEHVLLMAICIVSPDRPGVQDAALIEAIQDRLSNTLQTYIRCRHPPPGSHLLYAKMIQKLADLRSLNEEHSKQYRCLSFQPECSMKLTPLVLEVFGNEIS
Method in brief: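 Recombinant VDR incubated with ligand in 20 µL for 30 min at 37 °C in the dark with shaking. Then ultrafiltration at 4 °C and rinses with cold 50 mM ammonium acetate/0.1 mM NaCl pH 8.0. Bound ligand released with methanol containing genistein, dried under N2 and quantified by LC-MS. Controls were boiled hVDR or no protein.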

[5] = target: T3, Retinoic acid receptor RXR-alpha (Homo sapiens, UniProt P19793); experiment: Activation of human RXRalpha activity expressed in COS1 cells after 12 hrs by RXRE-luciferase reporter gene assay; format: cell-based, COS-1
T3 sequence (P19793 whole entry): T1 sequence (whole entry)

HL-60 [6] = experiment: Cell cycle arrest in human HL60 cells assessed as accumulation at subG1 phase at 250 nM relative to control; format: functional
HL-60 [7] = experiment: Cytotoxicity against human HL60 cells assessed as inhibition of cell proliferation after 96 hrs; format: functional, cell-based; conditions: HL-60, 96 h
[8] = target: T2, Vitamin D3 receptor (Homo sapiens); experiment: Binding affinity to VDR (unknown origin) assessed as inhibition of curcumin binding after 30 mins by ultrafiltration LC-MS/MS analysis
HL-60 [9] = experiment: Cell cycle arrest in human HL60 cells assessed as accumulation at subG1 phase at 13 nM relative to control; format: functional

| SMILES | Ratio [2] | EC50 [5] | viability [1] | also measured |
| --- | --- | --- | --- | --- |
| CNc1ccc2c3c(n(CCCN)c(=O)c2c1)-c1ccccc1C3=O |  |  | 45.9% |  |
| CCOC(=O)CNc1ccc2c3c(n(CCCN)c(=O)c2c1)-c1ccccc1C3=O | < 1 |  | 22.2% | Activity [3]: inactive; Activity [4]: 1.62%; fold change (FC) [4]: 0.0162 |
| NCCCn1c2c(c3ccc([N+](=O)[O-])cc3c1=O)C(=O)c1ccccc1-2 | < 1 |  | 32.1% |  |
| NCCCn1c2c(c3ccc(C(=O)O)cc3c1=O)C(=O)c1ccccc1-2 | < 1 |  | 83.7% |  |
| NCCn1c2c(c3ccccc3c1=O)C(=O)c1ccccc1-2 | 8.2 | 15.9 µM | 30.7% |  |
| NCCCCCn1c2c(c3ccccc3c1=O)C(=O)c1ccccc1-2 | 4.9 | 12.2 µM | 40.7% | Activity [4]: 83.8%; fold change (FC) [4]: 0.838 |
| CNCCCn1c2c(c3ccccc3c1=O)C(=O)c1ccccc1-2 | > 1 | 9.22 µM | 51.2% | fold change (FC) [3]: 7.6 |
| COC(=O)/C=C/c1ccc2c3c(n(CCCN)c(=O)c2c1)-c1ccccc1C3=O | < 1 |  | 90.4% |  |
| CN(C)CCCn1c2c(c3ccccc3c1=O)C(=O)c1ccccc1-2 | > 1 | 9.6 µM | 52.5% | fold change (FC) [3]: 2.6 |
| O=C1c2ccccc2-c2c1c1ccc(Br)cc1c(=O)n2CCCN1CCOCC1 | < 1 |  | 100% |  |
| CNCCCn1c2c(c3ccc(N)cc3c1=O)C(=O)c1ccccc1-2 |  |  | 53% |  |
| CN(C)CCCn1c2c(c3ccc([N+](=O)[O-])cc3c1=O)C(=O)c1ccccc1-2 | < 1 |  | 83.7% |  |
| Cc1cc2c(cc1C1(c3ccc(C(=O)O)cn3)CC1)C(C)(C)CCC2(C)C |  |  | 84.3% |  |
| NCCCn1c2c(c3ccc(N)cc3c1=O)C(=O)c1ccccc1-2 |  | 4.4 µM | 52.1% | Activity (HL-60 [6]): 28.7%; IC50 (HL-60 [7]): 92 nM; inhibition [8]: inactive; Activity (HL-60 [9]): 4.5% |
| CN(C)CCCn1c2c(c3ccc(Br)cc3c1=O)C(=O)c1ccccc1-2 | > 1 | 18.4 µM | 48.5% |  |

Second part, led by results:

| Ratio [2] | EC50 [5] | SMILES | viability [1] | also measured |
| --- | --- | --- | --- | --- |
|  | > 34.7 µM | CC(=O)Nc1ccc2c3c(n(CCCN)c(=O)c2c1)-c1ccccc1C3=O | 69.2% |  |
| < 1 |  | CNCCCn1c2c(c3ccc([N+](=O)[O-])cc3c1=O)C(=O)c1ccccc1-2 | 33.1% |  |
| 6.7 | 16.4 µM | NCCCCCCn1c2c(c3ccccc3c1=O)C(=O)c1ccccc1-2 | 24.9% | Activity [4]: 100%; fold change (FC) [4]: 1 |
| > 1 | 19.5 µM | COC(=O)c1ccc2c3c(n(CCCN(C)C)c(=O)c2c1)-c1ccccc1C3=O | 21.7% |  |
| > 1 | 10.7 µM | CNCCCn1c2c(c3ccc(Br)cc3c1=O)C(=O)c1ccccc1-2 | 31.3% |  |
| > 1 | 4.84 µM | COc1ccc2c(c1)C(=O)c1c-2n(CCCN)c(=O)c2ccccc12 | 46.8% |  |
| < 1 |  | C[N+](C)(C)CCCn1c2c(c3ccccc3c1=O)C(=O)c1ccccc1-2 | 99.4% |  |
| < 1 |  | COc1cc2c3c(n(CCCN)c(=O)c2cc1OC)-c1ccc(F)cc1C3=O | 23.8% |  |
| < 1 |  | O=C(O)CCn1c2c(c3ccc(Br)cc3c1=O)C(=O)c1ccccc1-2 | 98% |  |
| < 1 |  | O=C1c2ccccc2-c2c1c1ccccc1c(=O)n2CCCn1ccnc1 | 100% |  |
| > 1 | 8.4 µM | NCCCn1c2c(c3ccc(NCC(=O)O)cc3c1=O)C(=O)c1ccccc1-2 | 61.2% |  |
| > 1 | > 44.5 µM | COC(=O)CC(=O)Nc1ccc2c3c(n(CCCN)c(=O)c2c1)-c1ccccc1C3=O | 85% | fold change (FC) [3]: 1.7 |
| 11.4 | 8.66 µM | NCCCn1c2c(c3ccccc3c1=O)C(=O)c1ccccc1-2 | 50.8% | Activity [4]: 42.7%; fold change (FC) [4]: 0.427 |
| > 1 | > 20.7 µM | CN(C)CCCn1c2c(c3ccc(C#N)cc3c1=O)C(=O)c1ccccc1-2 | 54.8% |  |
| > 1 | 10 µM | NCCCn1c2c(c3ccc(N)cc3c1=O)Cc1ccccc1-2 | 49.3% | Activity [4]: 15.1%; fold change (FC) [4]: 0.151 |
| > 1 | 7 µM | CN(C)CCCn1c2c(c3ccc(N)cc3c1=O)C(=O)c1ccccc1-2 | 53.7% | fold change (FC) [3]: 2.5; Activity [4]: 21.4%; fold change (FC) [4]: 0.214 |
| 9.9 | 11.3 µM | NCCCCn1c2c(c3ccccc3c1=O)C(=O)c1ccccc1-2 | 53.8% | Activity [4]: 35.3%; fold change (FC) [4]: 0.353 |
| < 1 |  | CN(C)c1ccc2c3c(n(CCCN)c(=O)c2c1)-c1ccccc1C3=O | 30.6% |  |
| < 1 |  | CC(=O)Nc1ccc2c3c(n(CCCN=[N+]=[N-])c(=O)c2c1)-c1ccccc1C3=O |  |  |
| < 1 |  | COC(=O)c1ccc2c3c(n(CCCN)c(=O)c2c1)-c1ccccc1C3=O | 55% |  |
| < 1 |  | COCCCn1c2c(c3ccccc3c1=O)C(=O)c1ccccc1-2 |  |  |
| < 1 |  | CC(=O)Nc1ccc2c3c(n(CCCO)c(=O)c2c1)-c1ccccc1C3=O |  |  |
| < 1 |  | Cn1c2c(c3ccc(I)cc3c1=O)C(=O)c1ccccc1-2 |  |  |
